Results: ChEMBL document CHEMBL1121835, “Synthesis and anxiolytic activity of 6-(substituted-phenyl)-1,2,4-triazolo[4,3-b]pyridazines” (J Med Chem, 1981)
Activity calls are given as the source filed them. No cut-off for these calls is given here.

Experiments:
[1] = species on record: Rattus norvegicus; experiment: Anxiolytic activity for protection against pentylenetetrazole-induced convulsions.; type: functional, organism-based
Procedure, shortened: (§1)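 Rats in groups of 10, food-deprived 24 h, given 4–6 graded doses of compound orally (or ip where noted). PTZ at 23 mg/kg was injected iv into the caudal vein 60 min later. Protection meant no clonic seizure lasting at least 5 s. The number protected was counted and the ED50 estimated.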

[2] = species on record: Rattus norvegicus; experiment: Average reduction in blood pressure over control (4 rats) at 4 hr in spontaneous hypertensive rats; type: functional
Procedure, shortened: (§2)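 Conscious cannulated male Okamoto SH rats, 300–350 g, dosed po with vehicle (2% boiled starch) or compound at 1, 5, 10 and 25 mg/kg. A second po dose was given 20 h later, and pressure was recorded continuously for 4 h. The value is the mean reduction against controls at 2 and 4 h, n = 4.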

[3] = species on record: Rattus norvegicus; experiment: Anxiolytic activity for protection against pentylenetetrazole-induced convulsions in experiment 1; type: functional; procedure, shortened: as §1
[4] = biological target: T1, GABA-A receptor; anion channel (Rattus norvegicus) (UniProt O09028+P15431+P18506+P18508+P19969+P20236+P23574+P23576+P28471+P28473+P30191+P62813+P63079+P63138+Q91ZM7+Q9ES14); experiment: In vitro inhibition of [3H]diazepam binding towards Benzodiazepine receptor at 1 uM; type: protein-complex assay
[5] = species on record: Rattus norvegicus; experiment: Anxiolytic activity for protection against pentylenetetrazole-induced convulsions in experiment 2; type: functional; procedure, shortened: as §1
[6] = system: Rattus norvegicus; experiment: Hypotensive activity in saline-loaded spontaneously hypertensive rats following 100 mg/kg p.o. administration.; type: functional; parameters: unit not given beside the values; settings: route oral
Procedure, shortened: (§3)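 Male Okamoto SH rats, about 300 g, gavaged with compound suspended in 2% boiled starch, with 0.9% NaCl loading at 25 mL/kg, at 0 h. An identical dose without saline followed at 24 h. Mean arterial pressure was taken by iliac artery puncture under local lidocaine at 28 h. Values are from one to three rats.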

[7] = species on record: Rattus norvegicus; experiment: Average reduction in blood pressure over control (4 rats) at 2 hr in spontaneous hypertensive rats; type: functional; procedure, shortened: as §2
[8] = system: Rattus norvegicus; experiment: Hypotensive activity evaluated as mean arterial blood pressure (MABP) in saline-loaded spontaneously hypertensive rats dosed (per oral) at 25 mg/kg; type: functional; procedure, shortened: as §3
[9] = system: Rattus norvegicus; experiment: In vivo protection against pentylenetetrazole-induced convulsions in the rat.; type: functional; procedure, shortened: as §1
[10] = system: Rattus norvegicus; experiment: Compound was evaluated for anxiolytic activity for protection against pentylenetetrazole-induced convulsions; no activity at 50 mg/kg; type: functional, organism-based; parameters: dose 50 mg/kg; procedure, shortened: as §1
[11] = biological target: GABA-A receptor; anion channel; experiment: In vitro for inhibition of [3H]diazepam towards Benzodiazepine receptor from rat; type: protein-complex assay
Procedure, shortened: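 Rat frontal cortex homogenized in ice-cold 0.32 M sucrose; crude P2 synaptosomal fraction resuspended in 50 mM Tris-HCl pH 7.4. IC50 read graphically from % inhibition vs log concentration plots.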

[12] = system: Rattus norvegicus; experiment: Compound was evaluated for anxiolytic activity for protection against pentylenetetrazole-induced convulsions; No activity at 50 mg/Kg; type: functional, organism-based; procedure, shortened: as §1
[13] = biological target: T1, GABA-A receptor; anion channel (Rattus norvegicus); experiment: In vitro percent inhibition of [3H]diazepam binding to rat GABA-A benzodiazepine receptor at 1 uM; type: protein-complex assay
[14] = Rattus norvegicus, read-out: ED50

With `Clc1ccc(-c2ccc3nnc(-c4ccccc4)n3n2)cc1` the ED50 [1] was “inactive”.

In the case of `Clc1ccc(-c2ccc3nncn3n2)cc1`, the BP [2] is reported as -17 mmHg, the ED50 [3, 14] is reported as 5.3 mg/kg and the inhibition [4] is reported as less than 10%. For the same molecule, the ED50 [5] was 9.8 mg/kg, the MABP [6] was 110 and the BP [7] was -15 mmHg. It also gave an MABP [8] of 136.

`COCc1nnc2ccc(-c3cccc(C(F)(F)F)c3)nn12` showed an ED50 [9] of 6.4 mg/kg and an inhibition [4] of 23%.

With `Cc1nnc2ccc(-c3ccc(Cl)c(Cl)c3)nn12` the ED50 [1] was “inactive”.

Work on `Cl.Clc1cccc(Cl)c1NC1=NCCN1` [CLONIDINE HYDROCHLORIDE] yielded an MABP [6] of 102.

With `Clc1ccc(-c2ccc3nncn3n2)cc1Cl` the ED50 [1] was “inactive”.

In the case of `CCCc1nnc2ccc(-c3cccc(C(F)(F)F)c3)nn12`, the ED50 [1] is reported as “inactive”, the MABP [6] is reported as 112 and the MABP [8] is reported as 165.

`CC(=O)Nc1cccc(-c2ccc3nnc(C)n3n2)c1` was tested, and the inhibition [4] was 56%, the EC50 [10] was “Not Active” and the IC50 [11] was 633 nM.

For `Cc1cc(-c2cccc(C(F)(F)F)c2)nn2c(C)nnc12`, the ED50 [12] was “inactive” and the inhibition [4] was less than 10%.

For `c1ccc(-c2ccc3nnc(-c4ccccc4)n3n2)cc1`, the ED50 [1] was “inactive” and the inhibition [4] was 74%.

For `Cc1cc(-c2cccc(C(F)(F)F)c2)nn2cnnc12`, the inhibition [4] was less than 10%, the MABP [6] was 102 and the EC50 [10] was “Not Active”.

`O=[N+]([O-])c1cccc(-c2ccc3nncn3n2)c1` showed an ED50 [9] of 22 mg/kg.

Molecule `Cc1cc2nnc(C)n2nc1-c1cccc(C(F)(F)F)c1` has an ED50 [9] of 13.8 mg/kg, an inhibition [4] of 26% and an MABP [6] of 129.

In the case of `Cc1cccc(-c2ccc3nnc(C(F)(F)F)n3n2)c1`, the ED50 [12] is reported as “inactive”.

For `Cc1nnc2ccc(-c3cccc(N)c3)nn12`, the ED50 [9] was 12 mg/kg, the inhibition [4] was 60% and the inhibition [13] was 58%. It also gave an IC50 [11] of 510 nM.

`FC(F)(F)c1ccc(-c2ccc3nncn3n2)cc1` showed a BP [2] of -12 mmHg, an ED50 [9] of 5.8 mg/kg and an inhibition [4] of 21%. It also gave an MABP [6] of 85, a BP [7] of -15 mmHg and an MABP [8] of 136.

`Cc1nnc2ccc(-c3ccc(F)cc3)nn12` showed an ED50 [3] of 2 mg/kg, an ED50 [3, 14] of 3.4 mg/kg and an inhibition [4] of 65%. For the same molecule, the inhibition [13] was 64% and the IC50 [11] was 589 nM.

Work on `Fc1ccc(-c2ccc3nncn3n2)cc1` yielded a BP [2] of -31 mmHg, an ED50 [3, 14] of 5 mg/kg and an inhibition [4] of 16%. For the same molecule, the ED50 [5] was 2.2 mg/kg, the MABP [6] was 88 and the BP [7] was -26 mmHg. The MABP [8] was 123.

Work on `Fc1cccc(-c2ccc3nncn3n2)c1` yielded an ED50 [9] of 5.5 mg/kg.

For `Cc1nnc2ccc(-c3ccccc3F)nn12`, the ED50 [9] was 10.4 mg/kg, the inhibition [4] was 37% and the IC50 [11] was 7450 nM.

Work on `CNC1=Nc2ccc(Cl)cc2C(c2ccccc2)=[N+]([O-])C1` [CHLORDIAZEPOXIDE] yielded an ED50 [9] of 1.7 mg/kg, an inhibition [4] of 75% and an IC50 [11] of 248 nM.

`Cl.NNc1nncc2ccccc12` [HYDRALAZINE HYDROCHLORIDE] was tested, and the MABP [8] was 82.

`FC(F)(F)c1cccc(-c2ccc3nnc(CCl)n3n2)c1` was tested, and the ED50 [12] was “inactive”, the inhibition [4] was 67% and the IC50 [11] was 391 nM.

With `FC(F)(F)c1cccc(-c2ccc3nnc(C(F)(F)F)n3n2)c1` the ED50 [1] was “inactive” and the inhibition [4] was 60%.

`Cc1cc2nnc(C)n2nc1-c1cccc(F)c1` was tested, and the ED50 [1] was “inactive” and the inhibition [4] was less than 10%.

In the case of `Cc1cc2nncn2nc1-c1cccc(F)c1`, the ED50 [1] is reported as “inactive” and the MABP [6] is reported as 142.

With `Cc1cc2nncn2nc1-c1ccc(F)cc1` the ED50 [1] was “inactive” and the MABP [6] was 105.

Molecule `c1ccc(-c2ccc3nncn3n2)cc1` has an ED50 [3, 14] of 9 mg/kg, an inhibition [4] of 23% and an ED50 [5] of 4.8 mg/kg.

For `CCc1nnc2ccc(-c3ccc(Cl)cc3)nn12`, the ED50 [1] was “inactive” and the MABP [6] was 141.

For `Nc1cccc(-c2ccc3nncn3n2)c1`, the ED50 [3, 14] was 15 mg/kg, the inhibition [4] was 32% and the ED50 [5] was 16.6 mg/kg.
